≈ marks a conversion by molar mass, not a printed value. Calls of active or inactive are those of the source. The calls are words filed in the database; no cut-off is given here.
How the values were obtained:
H9 [1] = experiment: Effective dose against growth of HIV infected H9 lymphocytes; type: functional; details: Homo sapiens, read-out: ED50 (the source's name)
H9 [2] = experiment: Inhibitory activity against growth of uninfected H9 lymphocytes; type: functional, cell-based; details: Homo sapiens
Summary of the method: (§1)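 Uninfected H9 cultures exposed to compound diluted in medium for 4 days at 37 °C. Cell density counted in a Coulter counter; IC₅₀ determined.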

[3] = Therapeutic index valued has been determined in H9 cells; type: cell-based; details: human, read-out: Therapeutic index
H9 [4] = experiment: Effective dose required to inhibit virus replication growth by 50%; type: functional; details: Homo sapiens, H9, read-out: ED50
H9 [5] = experiment: Inhibitory concentration required to inhibit uninfected growth of H9 lymphocytes by 50%; type: functional, cell-based; details: Homo sapiens; summary of the method: as §1
A549 = experiment: Effective dose against 50% reduction in Human lung carcinoma (A-549) cell number after 3-day incubation.; type: functional, cell-based
HCT-8 [6] = experiment: Effective dose against 50% reduction in Human ileocecal carcinoma (HCT-8) cell number after 3-day incubation; type: functional; details: HCT-8, 72 h, read-out: ED50 (the source's name)
P388 [7] = experiment: Effective dose against 50% reduction in Murine leukemia (P-388) cell number after 3-day incubation; type: functional; details: Mus musculus, P388, 72 h; read-out: ED50 (the source's name)
RPMI [8] = experiment: Effective dose against 50% reduction in Human melanoma (RPMI)cell number after 3-day incubation; type: functional; details: 72 h, read-out: ED50 (the source's name)
TE-671 [9] = experiment: Effective dose against 50% reduction in Human CNS tumor (TE671) cell number after 3-day incubation; - indicates inactive; type: functional, cell-based
KB [10] = experiment: Effective dose against 50% reduction in Human epidermoid carcinoma of the nasopharynx (KB) cell number after 3-day incubation; type: functional; details: 72 h, read-out: ED50 (the source's name)
P388 [11] = experiment: Effective dose against 50% reduction in Murine leukemia (P-388) cell number after 3-day incubation; - indicates inactive; type: functional, cell-based; details: Mus musculus
HCT-8 [12] = experiment: Effective dose against 50% reduction in Human ileocecal carcinoma (HCT-8) cell number after 3-day incubation.; type: functional, cell-based
KB [13] = experiment: Effective dose against 50% reduction in Human epidermoid carcinoma of the nasopharynx (KB) cell number after 3-day incubation; - indicates inactive; type: functional, cell-based
RPMI [14] = experiment: Effective dose against 50% reduction in Human melanoma (RPMI)cell number after 3-day incubation; - indicates inactive; type: functional, cell-based
[15] = molecular target: T1, DNA topoisomerase 1 (Homo sapiens) (UniProt P11387); experiment: Inhibitory activity against DNA topoisomerase I at dose 100 uM
T1 sequence (whole entry): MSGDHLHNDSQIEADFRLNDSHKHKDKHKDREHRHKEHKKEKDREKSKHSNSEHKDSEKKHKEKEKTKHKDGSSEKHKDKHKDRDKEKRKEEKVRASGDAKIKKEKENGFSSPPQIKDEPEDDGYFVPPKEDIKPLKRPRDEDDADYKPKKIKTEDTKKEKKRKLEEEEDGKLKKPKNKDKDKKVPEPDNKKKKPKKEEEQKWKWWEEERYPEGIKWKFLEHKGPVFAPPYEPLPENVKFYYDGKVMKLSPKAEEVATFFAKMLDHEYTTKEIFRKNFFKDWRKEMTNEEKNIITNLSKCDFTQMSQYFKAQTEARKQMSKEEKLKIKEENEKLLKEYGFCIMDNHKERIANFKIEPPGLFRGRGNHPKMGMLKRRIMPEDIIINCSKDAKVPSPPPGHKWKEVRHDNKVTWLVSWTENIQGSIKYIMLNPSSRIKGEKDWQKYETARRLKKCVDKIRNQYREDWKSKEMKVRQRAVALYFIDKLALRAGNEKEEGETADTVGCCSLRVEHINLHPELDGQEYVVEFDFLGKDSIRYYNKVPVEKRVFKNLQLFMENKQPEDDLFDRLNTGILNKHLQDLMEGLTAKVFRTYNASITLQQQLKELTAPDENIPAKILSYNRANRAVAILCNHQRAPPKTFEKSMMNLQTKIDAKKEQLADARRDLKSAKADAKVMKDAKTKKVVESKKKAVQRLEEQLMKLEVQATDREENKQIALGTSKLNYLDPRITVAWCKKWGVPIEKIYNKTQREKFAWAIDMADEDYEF
Summary of the method: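 Topo I activity read as ATP-independent relaxation of supercoiled plasmid DNA. Test compound at 100 µM; % inhibition is relative to enzyme and DNA control reactions. Camptothecin served as the positive inhibitor control.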

[16] = molecular target: DNA topoisomerase II (Homo sapiens) (UniProt P11388+Q02880); experiment: Inhibitory activity against DNA topoisomerase II at dose 100 uM; type: protein assay
Summary of the method: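 Topo II activity read as ATP-dependent unknotting of P4 DNA. Test compound at 100 µM; % inhibition is relative to enzyme and DNA control reactions. VP-16 served as the reference inhibitor.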

TE-671 [17] = experiment: Effective dose against 50% reduction in Human CNS tumor (TE671) cell number after 3-day incubation; type: functional; details: TE-671, 72 h, read-out: ED50 (the source's name)
KB [18] = experiment: Cellular protein-linked DNA breaks in KB oral carcinoma cell culture treated in triplicate at 50 uM for 1 hr; type: functional, Homo sapiens
Summary of the method: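 Read-out is potassium-SDS precipitable cpm in treated KB cultures, expressed as fold.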

H9 [19] = experiment: Effective dose against H9 cell lines; type: functional, cell-based; details: Homo sapiens
Tubulin alpha chain = Tubulin alpha chain (Sus scrofa, UniProt P02550); experiment: Inhibitory activity of the compound against tubulin polymerization; type: functional
Sequence of Tubulin alpha chain (P02550 whole entry, looked up): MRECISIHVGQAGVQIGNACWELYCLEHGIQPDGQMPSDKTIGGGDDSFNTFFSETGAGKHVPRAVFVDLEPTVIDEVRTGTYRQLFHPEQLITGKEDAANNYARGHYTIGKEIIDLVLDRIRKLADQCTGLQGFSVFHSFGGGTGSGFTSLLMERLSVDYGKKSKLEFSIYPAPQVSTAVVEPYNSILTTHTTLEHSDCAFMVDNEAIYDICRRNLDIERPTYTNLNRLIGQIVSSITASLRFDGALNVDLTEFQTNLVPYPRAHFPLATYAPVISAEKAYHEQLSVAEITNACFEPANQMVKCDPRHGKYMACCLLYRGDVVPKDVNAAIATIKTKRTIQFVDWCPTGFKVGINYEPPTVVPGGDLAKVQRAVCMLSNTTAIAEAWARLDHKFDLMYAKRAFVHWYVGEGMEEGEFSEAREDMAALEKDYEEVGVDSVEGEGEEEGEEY

In the case of Oc1cc(-c2ccccc2)nc2c(S)cccc12, the EC50 (H9 [1]) is reported as 12 µg/mL (≈ 47.4 µM), the IC50 (H9 [2]) is reported as 35 µg/mL (≈ 138 µM) and the selectivity ratio [3] is reported as 2.9.
Cc1cn([C@H]2C[C@H](N=[N+]=[N-])[C@@H](CO)O2)c(=O)[nH]c1=O [ZIDOVUDINE] gave an EC50 (H9 [4]) of 0.04 µM and an IC50 (H9 [5]) of 2000 µM.
In the case of COc1cccc(-c2cc(=O)c3cc(OC)c(OC)cc3s2)c1, the ED50 (A549) is reported as “inactive”, the EC50 (HCT-8 [6]) is reported as 6.35 µg/mL (≈ 19.3 µM) and the EC50 (P388 [7]) is reported as 0.61 µg/mL (≈ 1.86 µM). The EC50 (RPMI [8]) was 5.5 µg/mL (≈ 16.7 µM), the ED50 (TE-671 [9]) was “inactive” and the EC50 (KB [10]) was 5.5 µg/mL (≈ 16.7 µM).
In the case of COc1cc2sc(-c3ccccc3)cc(=O)c2cc1OC, the ED50 (A549) is reported as “inactive”, the EC50 (HCT-8 [6]) is reported as 9.33 µg/mL (≈ 31.3 µM) and the ED50 (P388 [11]) is reported as “inactive”. The EC50 (RPMI [8]) was 8.89 µg/mL (≈ 29.8 µM), the ED50 (TE-671 [9]) was “inactive” and the EC50 (KB [10]) was 4.23 µg/mL (≈ 14.2 µM).
In the case of O=c1cc(-c2ccccc2)sc2cccc(O)c12, the ED50 (A549) is reported as “inactive”, the ED50 (HCT-8 [12]) is reported as “inactive” and the ED50 (KB [13]) is reported as “inactive”. The ED50 (P388 [11]) was “inactive”, the ED50 (TE-671 [9]) was “inactive” and the ED50 (RPMI [14]) was “inactive”.
For O=c1cc(-c2ccccc2)sc2cc(O)c(O)cc12, the ED50 (A549) was “inactive”, the inhibition [15] was 100% and the inhibition [16] was 0%. It also gave an EC50 (H9 [1]) of 0.8 µg/mL (≈ 2.96 µM), an IC50 (H9 [2]) of 1.8 µg/mL (≈ 6.66 µM) and an EC50 (HCT-8 [6]) of 1.45 µg/mL (≈ 5.36 µM). The EC50 (P388 [7]) was 4.51 µg/mL (≈ 16.7 µM), the EC50 (RPMI [8]) was 3.92 µg/mL (≈ 14.5 µM) and the EC50 (TE-671 [17]) was 5.5 µg/mL (≈ 20.3 µM). It also gave a selectivity ratio [3] of 2.3, an Activity (KB [18]) of 1 and an EC50 (KB [10]) of 5.5 µg/mL (≈ 20.3 µM).
In the case of O=c1cc(-c2ccccc2)oc2cc(O)cc(O)c12 [CHRYSIN], the EC50 (H9 [19]) is reported as 5 µM and the selectivity ratio [3] is reported as 9.
With COc1ccc(-c2oc3c(OC)c(OC)c(OC)c(O)c3c(=O)c2OC)cc1O the IC50 (Tubulin alpha chain) was 0.83 µM.
With COc1ccc2sc(-c3ccccc3)cc(=O)c2c1 the ED50 (A549) was “inactive”, the ED50 (HCT-8 [12]) was “inactive” and the ED50 (KB [13]) was “inactive”. The ED50 (P388 [11]) was “inactive”, the ED50 (TE-671 [9]) was “inactive” and the ED50 (RPMI [14]) was “inactive”.
With Nc1cccc2c(=O)cc(-c3ccccc3)sc12 the ED50 (A549) was “inactive”, the EC50 (H9 [1]) was 4 µg/mL (≈ 15.8 µM) and the IC50 (H9 [2]) was 15 µg/mL (≈ 59.2 µM). For the same molecule, the ED50 (HCT-8 [12]) was “inactive”, the ED50 (KB [13]) was “inactive” and the EC50 (P388 [7]) was 7.46 µg/mL (≈ 29.4 µM). The EC50 (RPMI [8]) was 5.5 µg/mL (≈ 21.7 µM), the ED50 (TE-671 [9]) was “inactive” and the selectivity ratio [3] was 3.8.
With CC(=O)Oc1ccc2c(=O)cc(-c3ccccc3)sc2c1 the ED50 (A549) was “inactive”, the EC50 (H9 [1]) was 80 µg/mL (≈ 270 µM) and the IC50 (H9 [2]) was 45 µg/mL (≈ 152 µM). For the same molecule, the ED50 (HCT-8 [12]) was “inactive”, the ED50 (KB [13]) was “inactive” and the ED50 (P388 [11]) was “inactive”. For the same molecule, the ED50 (TE-671 [9]) was “inactive”, the selectivity ratio [3] was 0.6 and the ED50 (RPMI [14]) was “inactive”.

Reference: ChEMBL document CHEMBL1129311, “Antitumor agents. 166. Synthesis and biological evaluation of 5,6,7,8-substituted-2-phenylthiochromen-4-ones” (J Med Chem, 1996)
